Test results as given in ChEMBL document CHEMBL4196059, “Design, synthesis, and biological evaluation of stable β6.3-Helices: Discovery of non-hemolytic antibacterial peptides” (Eur J Med Chem, 2018).
pKd: −log10 of the molar value. Active and inactive are the calls of the source. The rule behind the calls is not given here.

Columns and labels:
[1] = Hemolytic activity against human RBC at 3.125 uM after 1 hr by Drabkin's assay relative to control; format: ADME, cell-based, Erythrocyte; conditions: human red blood cells (erythrocytes), read-out: Activity
[2] = Hemolytic activity against human RBC at 25 uM after 1 hr by Drabkin's assay relative to control; format: ADME, cell-based, Erythrocyte; conditions: human red blood cells (erythrocytes), read-out: Activity
[3] = test system: Pseudomonas aeruginosa; assay: Growth inhibition of Pseudomonas aeruginosa ATCC 27853 at 32 ug/ml after 18 hrs; format: functional; conditions: ATCC 27853, 18 h, read-out: GI
In short: (§1)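 Mid-log cultures were prepared as above and seeded at 5×10^5 CFU/mL with compound at a final 32 μg/mL, then held static at 37 °C for 18 h. Growth was read as OD600. Percent inhibition was calculated against media-only and bacteria-only controls on the same plate.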

[4] = test system: Candida albicans; assay: Growth inhibition of Candida albicans ATCC 90028 at 32 ug/ml after 24 hrs by OD530 light-scattering microspectrophotometric method; conditions: ATCC 90028, 24 h, read-out: GI
[5] = Hemolytic activity against human RBC at 12.5 uM after 1 hr by Drabkin's assay relative to control; format: ADME, cell-based, Erythrocyte; conditions: human red blood cells (erythrocytes), read-out: Activity
[6] = Hemolytic activity against human RBC at 1.56 uM after 1 hr by Drabkin's assay relative to control; format: ADME, cell-based, Erythrocyte; conditions: human red blood cells (erythrocytes), read-out: Activity
[7] = Hemolytic activity against human RBC at 0.78 uM after 1 hr by Drabkin's assay relative to control; format: ADME, cell-based, Erythrocyte; conditions: human red blood cells (erythrocytes), read-out: Activity
[8] = Hemolytic activity against human RBC at 6.25 uM after 1 hr by Drabkin's assay relative to control; format: ADME, cell-based, Erythrocyte; conditions: human red blood cells (erythrocytes), read-out: Activity
[9] = test system: Cryptococcus neoformans; assay: Growth inhibition of Cryptococcus neoformans H99 ATCC 208821 at 32 ug/ml after 24 hrs by resazurin dye-based microspectrophotometric assay; format: functional; conditions: var. grubii H99 ATCC 208821, 24 h, read-out: GI
In short: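 Yeasts were grown 3 days on YPD agar at 30 °C, suspended from five colonies and diluted in YNB broth to a final 2.5×10^3 CFU/mL. Compound at a final 32 μg/mL; incubated 24 h at 35 °C without shaking. C. albicans was read at OD530. C. neoformans was read as OD600–570 after resazurin (0.001% final) and a further 2 h at 35 °C. Fluconazole was the standard.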

[10] = Hemolytic activity against human RBC at 50 uM after 1 hr by Drabkin's assay relative to control; format: ADME, cell-based, Erythrocyte; conditions: human red blood cells (erythrocytes), read-out: Activity
[11] = test system: Escherichia coli; assay: Growth inhibition of Escherichia coli ATCC 25922 at 32 ug/ml after 18 hrs; format: functional; conditions: ATCC 25922, 18 h, read-out: GI; in short: as §1
[12] = Hemolytic activity against human RBC at 0.39 uM after 1 hr by Drabkin's assay relative to control; format: ADME, cell-based, Erythrocyte; conditions: human red blood cells (erythrocytes), read-out: Activity
[13] = test system: Klebsiella pneumoniae; assay: Growth inhibition of multidrug-resistant Klebsiella pneumoniae ATCC 700603 at 32 ug/ml after 18 hrs; format: functional; conditions: ATCC 700603, 18 h, read-out: GI
In short: (§2)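 Mid-log cultures in cation-adjusted Mueller Hinton broth were added at 5×10^5 CFU/mL to wells at a final compound concentration of 32 μg/mL. Plates stood at 37 °C for 18 h. Growth was read by OD600, and % inhibition was computed against media-only and untreated-bacteria controls.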

[14] = test system: Acinetobacter baumannii; assay: Growth inhibition of Acinetobacter baumannii ATCC 19606 at 32 ug/ml after 18 hrs; format: functional; conditions: ATCC 19606 = CIP 70.34 = JCM 6841, 18 h, read-out: GI; in short: as §1
[15] = Induction of pore formation in DOPC vesicles at 20 uM after 3 hrs by carboxyfluorescein dye leakage assay; conditions: in the assay text read “after 3 mins” for “after 3 hrs”
In short: (§3)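 POPC or DOPC liposomes were hydrated in 10 mM HEPES, 100 mM KCl, pH 7.4, containing 50 mM carboxyfluorescein. Size was checked by dynamic light scattering, and vesicles were used at 2.2×10^10 per mL. Peptide at 20 μM was equilibrated with vesicles for 3 min, and dye leakage was measured.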

[16] = test system: Erythrocyte; assay: Hemolytic activity against human RBC after 1 hr by Drabkin's assay; format: ADME, cell-based
[17] = test system: Staphylococcus aureus; assay: Growth inhibition of methicillin-resistant Staphylococcus aureus ATCC 43300 at 32 ug/ml after 18 hrs; format: functional; conditions: ATCC 43300, 18 h, read-out: GI; in short: as §2
[18] = target: Lipid bilayer; assay: Binding affinity to POPC vesicles by surface plasmon resonance spectroscopy
In short: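 SPR on a dextran chip carrying immobilized POPC liposomes, with running buffer of 10 mM HEPES and 100 mM KCl at pH 7.4. Peptides in PBS were flowed at 25 μL/min at 10–1000 μM, with reference-subtracted response units. KD and Rmax were fitted from maximum response versus concentration. Regeneration used 20 mM CHAPS followed by fresh liposomes.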

[19] = Hemolytic activity against human RBC at 100 uM after 1 hr by Drabkin's assay relative to control; format: ADME, cell-based, Erythrocyte; conditions: human red blood cells (erythrocytes), read-out: Activity
[20] = test system: Lipid bilayer; assay: Induction of pore formation in POPC vesicles at 20 uM after 3 hrs by carboxyfluorescein dye leakage assay; conditions: in the assay text read “after 3 mins” for “after 3 hrs”; in short: as §3

Compound | hemolysis at 1 h, 3.125 µM [1] | hemolysis at 1 h, 25 µM [2] | inhibition of growth at 32 µg/mL [3] | inhibition of growth at 32 µg/mL [4] | hemolysis at 1 h, 12.5 µM [5] | hemolysis at 1 h, 1.56 µM [6] | hemolysis at 1 h, 0.78 µM [7] | hemolysis at 1 h, 6.25 µM [8] | inhibition of growth at 32 µg/mL [9] | hemolysis at 1 h, 50 µM [10] | inhibition of growth at 32 µg/mL [11] | hemolysis at 1 h, 0.39 µM [12] | inhibition of growth at 32 µg/mL [13] | inhibition of growth at 32 µg/mL [14] | Activity [15] | Activity [16] | inhibition of growth at 32 µg/mL [17] | hemolysis at 1 h, 100 µM [19] | Activity [20] | also measured
CC(C)(C)OC(=O)[C@@H]1CCCN1C(=O)N1CCCN1C(=O)[C@@H]1CCCN1C(=O)N1CCCN1C(=O)[C@@H]1CCCN1C(=O)N1CCCN1C(=O)[C@@H]1CCCN1C(=O)N1CCCN1C(=O)[C@@H]1CCCN1C(=O)N1CCCN1C(=O)[C@@H]1CCCN1C(=O)N1CCCN1C(=O)[C@@H]1CCCN1C(=O)N1CCCN1C(=O)[C@@H]1CCCN1C(=O)N1CCCN1C(=O)[C@@H]1CCCN1C(=O)N1CCCN1C(=O)[C@@H]1CCCN1C(=O)N1CCCN1C(=O)[C@@H]1CCCN1C(=O)N1CCCN1C(=O)[C@@H]1CCCN1C(=O)N1CCCN1C(=O)[C@@H]1CCCN1C(=O)N1CCCN1C(=O)[C@@H]1CCCN1C(=O)N1CCCN1C(=O)[C@@H]1CCCN1C(=O)N1CCCN1C(=O)[C@@H]1CCCN1C(=O)N1CCCN1C(=O)OCc1ccccc1 | -0.33% | -0.49% | -0.85% | 4.41% | -0.33% | -0.16% | -0.2% | -0.24% | -1.18% | -0.55% | 8.57% | -0.24% | 8.57% | -19% | inactive | Dose-dependent effect | 25.3% | – | – | –
CC(=O)N1CCCN1C(=O)N1CCC[C@H]1C(=O)N1CCCN1C(=O)N1CCC[C@H]1C(=O)N1CCCN1C(=O)N1CCC[C@H]1C(=O)N1CCCN1C(=O)N1CCC[C@H]1C(=O)N1CCCN1C(=O)N1CCC[C@H]1C(=O)N1CCCN1C(=O)N1CCC[C@H]1C(=O)N1CCCN1C(=O)N1CCC[C@H]1C(=O)N1CCCN1C(=O)N1CCC[C@H]1C(=O)NCCO | -0.12% | 0% | -0.44% | 2.45% | -0.33% | -0.12% | -0.16% | 0.08% | -0.86% | -0.57% | 10.7% | – | 10.7% | 6.55% | inactive | Dose-dependent effect | 16.5% | – | – | pKd [18]: 3.21; Rmax [18]: 460
O=CN1CCCN1C(=O)N1CCC[C@H]1C(=O)N1CCCN1C(=O)N1CCC[C@H]1C(=O)N1CCCN1C(=O)N1CCC[C@H]1C(=O)N1CCCN1C(=O)N1CCC[C@H]1C(=O)N1CCCN1C(=O)N1CCC[C@H]1C(=O)N1CCCN1C(=O)N1CCC[C@H]1C(=O)N1CCCN1C(=O)N1CCC[C@H]1C(=O)N1CCCN1C(=O)N1CCC[C@H]1C(=O)NCCO | 0.02% | -0.23% | -4.91% | 5.4% | -0.23% | -0.17% | 0.08% | -0.17% | -8.24% | -0.17% | 3.23% | -0.11% | 3.23% | 12.3% | inactive | Dose-dependent effect | 16.5% | – | – | –
O=C(O)[C@@H]1CCCN1C(=O)N1CCCN1C(=O)[C@@H]1CCCN1C(=O)N1CCCN1C(=O)[C@@H]1CCCN1C(=O)N1CCCN1C(=O)[C@@H]1CCCN1C(=O)N1CCCN1C(=O)[C@@H]1CCCN1C(=O)N1CCCN1C(=O)[C@@H]1CCCN1C(=O)N1CCCN1C(=O)[C@@H]1CCCN1C(=O)N1CCCN1C(=O)[C@@H]1CCCN1C(=O)N1CCCN1C(=O)OCc1ccccc1 | 0.271% | -0.181% | -9.17% | 2.73% | 0.181% | -0.452% | -0.181% | -0.09% | -1.86% | -0.361% | 4.92% | -0.271% | 4.92% | 4.46% | – | Dose-dependent effect | 1.14% | -0.271% | inactive | –
CC(C)(C)OC(=O)[C@@H]1CCCN1C(=O)N1CCCN1C(=O)[C@@H]1CCCN1C(=O)N1CCCN1C(=O)[C@@H]1CCCN1C(=O)N1CCCN1C(=O)[C@@H]1CCCN1C(=O)N1CCCN1C(=O)OCc1ccccc1 | 0.181% | 0% | -8.9% | 4.13% | -0.09% | 0.361% | 0% | 0.09% | -0.865% | -0.09% | -3.42% | 0.08% | -3.42% | 30.2% | – | Dose-dependent effect | 13.6% | 0% | inactive | –
O=CN1CCCN1C(=O)N1CCC[C@H]1C(=O)N1CCCN1C(=O)N1CCC[C@H]1C(=O)N1CCCN1C(=O)N1CCC[C@H]1C(=O)N1CCCN1C(=O)N1CCC[C@H]1C(=O)N1CCCN1C(=O)N1CCC[C@H]1C(=O)N1CCCN1C(=O)N1CCC[C@H]1C(=O)NCCO | -0.55% | 0.271% | -12.5% | 5.12% | -0.452% | -0.12% | -0.16% | -0.181% | -11.1% | -0.49% | 0.72% | -0.12% | 0.72% | 3.07% | – | Dose-dependent effect | 1.36% | -0.55% | inactive | –
O=C(O)[C@@H]1CCCN1C(=O)N1CCCN1C(=O)[C@@H]1CCCN1C(=O)N1CCCN1C(=O)[C@@H]1CCCN1C(=O)N1CCCN1C(=O)[C@@H]1CCCN1C(=O)N1CCCN1C(=O)OCc1ccccc1 | 0.452% | -0.361% | -6.53% | 3.59% | 0.09% | 0.542% | 0.09% | 0.452% | -5.78% | 0.09% | 4.23% | 0.09% | 4.23% | 14% | – | Dose-dependent effect | 27% | 0.542% | inactive | –
